Common to all, as to format: biochemical
The nature of assay [1]: OH radical scavenging activity. As to conditions: absorbance at 520 nm; triplicate. An outline of the steps: (§1)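 Absorbance endpoint assays, read on a UV-visible spectrophotometer (H2O2 assay on a microplate reader). Percent scavenging was measured across a series of sample concentrations. IC50 was taken from a graph of inhibition percentage versus sample concentration. Triplicate analyses, reported as mean±SD.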

Assay [2] in a line: superoxide. As to conditions: xanthine-XO method, 560 nm; triplicate. An outline of the steps: as §1
The nature of assay [3]: H2O2 radical scavenging activity. As to conditions: 405 nm; triplicate. In outline: as §1
The nature of assay [4]: NO radical. The note with it: nitrite scavenging effect, 520 nm; triplicate. An outline of the steps: as §1
Assay [5] deals with xanthine oxidase (XO) (Bos taurus, UniProt P80457). Briefly: XO inhibitory activity.
Sequence of xanthine oxidase (XO) (P80457 whole entry): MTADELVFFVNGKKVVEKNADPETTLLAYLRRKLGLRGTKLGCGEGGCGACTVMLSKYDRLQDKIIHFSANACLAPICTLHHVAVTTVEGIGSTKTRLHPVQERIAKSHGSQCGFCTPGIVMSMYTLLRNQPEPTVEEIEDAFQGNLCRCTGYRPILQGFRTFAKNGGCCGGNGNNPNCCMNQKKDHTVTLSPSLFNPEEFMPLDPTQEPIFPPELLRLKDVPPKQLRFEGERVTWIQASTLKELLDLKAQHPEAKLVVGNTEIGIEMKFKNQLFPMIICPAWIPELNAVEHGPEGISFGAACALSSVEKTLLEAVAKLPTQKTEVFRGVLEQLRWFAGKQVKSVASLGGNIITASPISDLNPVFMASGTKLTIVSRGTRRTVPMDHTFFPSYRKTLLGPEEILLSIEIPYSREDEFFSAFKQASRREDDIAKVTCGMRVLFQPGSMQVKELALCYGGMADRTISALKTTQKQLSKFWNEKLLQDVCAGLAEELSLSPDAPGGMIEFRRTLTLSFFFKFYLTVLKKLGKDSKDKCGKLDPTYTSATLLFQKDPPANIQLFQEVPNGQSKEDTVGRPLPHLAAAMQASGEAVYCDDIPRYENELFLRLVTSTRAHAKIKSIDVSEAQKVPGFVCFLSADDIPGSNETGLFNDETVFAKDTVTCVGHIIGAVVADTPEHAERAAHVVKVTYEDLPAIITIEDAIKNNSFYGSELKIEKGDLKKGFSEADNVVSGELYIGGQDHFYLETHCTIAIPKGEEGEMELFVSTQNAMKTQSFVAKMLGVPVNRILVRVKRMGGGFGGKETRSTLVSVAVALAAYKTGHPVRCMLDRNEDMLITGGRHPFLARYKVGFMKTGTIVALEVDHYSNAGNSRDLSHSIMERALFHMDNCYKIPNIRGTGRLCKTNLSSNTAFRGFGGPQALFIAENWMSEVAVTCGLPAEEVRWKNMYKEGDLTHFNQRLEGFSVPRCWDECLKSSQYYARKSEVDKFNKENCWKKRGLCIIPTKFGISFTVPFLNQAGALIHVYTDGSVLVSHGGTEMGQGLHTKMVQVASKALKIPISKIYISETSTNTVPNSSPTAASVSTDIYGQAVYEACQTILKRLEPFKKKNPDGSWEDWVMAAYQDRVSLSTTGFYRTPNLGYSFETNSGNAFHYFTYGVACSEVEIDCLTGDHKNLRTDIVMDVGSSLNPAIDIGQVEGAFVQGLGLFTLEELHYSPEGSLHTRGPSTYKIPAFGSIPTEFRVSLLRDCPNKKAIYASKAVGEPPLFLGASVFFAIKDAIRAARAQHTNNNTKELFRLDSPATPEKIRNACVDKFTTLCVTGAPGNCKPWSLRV
The target in assay [6] is tyrosinase. The assay can be described thus: Tyrosinase inhibitory activity. The note with it: L-DOPA substrate, 25°C, 2 min, pH 6.8; mean±SD.

Molecules are shown by their SMILES. Marks after values point to notes of the source that are not given here.

On to `COc1ccc(O)c(C(C)(C)C)c1` [BHA, butylated hydroxyanisole], for which the “IC50 of OH radical scavenging activity” value in assay [1] is 37.22 µg/mL. In assay [2], the “IC50 of O2 radical scavenging activity” value is 68.45 µg/mL. Moreover, in assay [3], the “IC50 of H2O2 radical scavenging activity” value came out at 22.47 µg/mL. Besides, the “IC50 of NO radical scavenging activity” value in assay [4] is 40.54 µg/mL.
Turning to `O=C1O[C@H]([C@@H](O)CO)C(O)=C1O` [ascorbic acid, Ascorbic acid], the “IC50 of OH radical scavenging activity” value in assay [1] came out at 104.93 µg/mL. Besides, the “IC50 of O2 radical scavenging activity” value in assay [2] is 99.43 µg/mL. Also, the “IC50 of H2O2 radical scavenging activity” value in assay [3] came to 42.42 µg/mL. Besides, in assay [4], the “IC50 of NO radical scavenging activity” value came to 122.64 µg/mL.
Taken in the same sequence, the figures for `Cc1c(C)c2c(c(C)c1O)CC[C@@](C)(CCC[C@H](C)CCC[C@H](C)CCCC(C)C)O2` [α-tocopherol] were 12.93 ± 1.64 µg/mL, 84.92 ± 2.34 µg/mL, 39.40 ± 0.77 µg/mL and 15.72 ± 1.22 µg/mL.
By IC50 is commonly meant the concentration that inhibits the measured activity by half. Low readings indicate higher potency, high ones lower potency. For the compound `CC1=C(O)C(=O)C(C)(O)S1` (stereo not drawn) [Thiacremonone, 2,4-dihydroxy-2,5-dimethyl-thiophene-3-one], the “IC50 of OH radical scavenging activity” value in assay [1] is 92.50 µg/mL. In addition, in assay [2], the “IC50 of O2 radical scavenging activity” value turned out to be 65.05 µg/mL. In addition, the “IC50 of H2O2 radical scavenging activity” value in assay [3] is 12.60 µg/mL. Also, in assay [4], the “IC50 of NO radical scavenging activity” value amounted to 81.53 µg/mL. In assay [5], the half-maximal inhibitory concentration (IC50) was 246 µM. Further, in assay [6], the “IC50 Tyrosinase inhibition” value is listed as 101.931±2.601^a μg/mL.

The values are drawn from PMC4827638 (Preventive Nutrition and Food Science, 2016).
